The source made the active and inactive calls. No cut-off for these calls is given here.

Test [1] concerns the target T1, 5-hydroxytryptamine receptor 1B (Homo sapiens, UniProt P28222). Nature of the test: Displacement of [3H]5-HT from human recombinant 5-HT1B receptor expressed in CHO cells. The format is cell-based.
Test [2] addresses T2, 5-hydroxytryptamine receptor 1A (Homo sapiens, UniProt P08908).
T2 sequence (P08908 whole entry): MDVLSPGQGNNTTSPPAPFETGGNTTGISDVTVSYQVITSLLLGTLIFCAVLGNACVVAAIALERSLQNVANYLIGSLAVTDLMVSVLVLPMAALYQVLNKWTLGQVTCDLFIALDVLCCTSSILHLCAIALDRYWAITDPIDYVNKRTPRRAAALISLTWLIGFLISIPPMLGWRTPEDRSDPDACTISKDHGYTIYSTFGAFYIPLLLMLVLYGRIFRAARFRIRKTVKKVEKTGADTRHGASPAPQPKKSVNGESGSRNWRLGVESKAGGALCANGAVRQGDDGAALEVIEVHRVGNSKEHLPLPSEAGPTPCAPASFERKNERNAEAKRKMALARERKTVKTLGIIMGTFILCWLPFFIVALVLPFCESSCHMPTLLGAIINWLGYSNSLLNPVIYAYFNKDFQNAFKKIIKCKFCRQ
Nature of the test: Displacement of [3H]WAY100635 from human recombinant 5-HT1A receptor expressed in CHO cells. In kind it is cell-based.

Test [3] concerns the target T3, 5-hydroxytryptamine receptor 1D (Homo sapiens, UniProt P28221). Description: Displacement of [3H]5-HT from human recombinant 5-HT1D receptor expressed in CHO cells. In kind it is cell-based.
Test [4] concerns the target T4, 5-hydroxytryptamine receptor 1A (Homo sapiens) (UniProt P08908).
T4 sequence (whole entry): T2 sequence (P08908 whole entry)
Nature of the test: Intrinsic activity at human recombinant 5-HT1A receptor expressed in HEK293 cells by [S35]GTPgammaS binding assay relative to 5-HT. The format is functional, cell-based. The gist of the method: (§1)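 [35S]-GTPγS binding in membranes from 10^6 cells (HEK293 for 5-HT1A; CHO for 5-HT1B, 5-HT1D), preincubated 30 min at 30 °C with compound in 20 mM HEPES pH 7.4, 3 mM MgCl2, 100 mM NaCl, 10 μM GDP, 0.2 mM ascorbate. 100 pM [35S]-GTPγS added, 30 min more at 30 °C; nonspecific with 20 μM GTPγS; filtration and scintillation counting.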

The target of test [5] is T1, 5-hydroxytryptamine receptor 1B. Nature of the test: Intrinsic activity at human recombinant 5-HT1B receptor expressed in CHO cells by [S35]GTPgammaS binding assay relative to 5-HT. In kind it is functional, cell-based. Put shortly: as §1
In test [6] the target is Sodium-dependent serotonin transporter (Rattus norvegicus, UniProt P31652). Nature of the test: Inhibition of [3H]5-HT uptake at SERT in rat cortical synaptosomes. In kind it is subcellular, Brain.
Chain of Sodium-dependent serotonin transporter (P31652 whole entry): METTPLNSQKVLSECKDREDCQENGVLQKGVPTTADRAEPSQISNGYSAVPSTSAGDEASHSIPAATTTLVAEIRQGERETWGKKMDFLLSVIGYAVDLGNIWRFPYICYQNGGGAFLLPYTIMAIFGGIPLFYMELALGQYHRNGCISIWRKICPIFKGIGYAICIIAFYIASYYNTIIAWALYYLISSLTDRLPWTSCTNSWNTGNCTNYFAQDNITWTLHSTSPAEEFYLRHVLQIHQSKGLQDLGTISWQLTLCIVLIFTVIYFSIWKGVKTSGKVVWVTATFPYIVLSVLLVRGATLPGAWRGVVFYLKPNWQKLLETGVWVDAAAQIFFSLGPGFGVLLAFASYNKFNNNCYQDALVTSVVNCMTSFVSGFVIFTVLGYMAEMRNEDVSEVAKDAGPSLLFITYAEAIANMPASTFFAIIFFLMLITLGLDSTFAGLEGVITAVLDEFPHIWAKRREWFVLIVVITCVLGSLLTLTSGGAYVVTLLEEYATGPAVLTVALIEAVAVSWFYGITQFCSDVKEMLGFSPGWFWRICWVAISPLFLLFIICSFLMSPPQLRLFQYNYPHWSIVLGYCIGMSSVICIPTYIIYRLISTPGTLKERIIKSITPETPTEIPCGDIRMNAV
Test [7] addresses T1, 5-hydroxytryptamine receptor 1B. Nature of the test: Inverse agonist activity at human recombinant 5-HT1B receptor expressed in CHO cells by [S35]GTPgammaS binding assay. In kind it is functional, cell-based. The gist of the method: as §1
Test [8] addresses T3, 5-hydroxytryptamine receptor 1D. Nature of the test: Inverse agonist activity at human recombinant 5-HT1D receptor expressed in CHO cells by [S35]GTPgammaS binding assay. The format is functional, cell-based. Put shortly:
as §1

The target of test [9] is T4, 5-hydroxytryptamine receptor 1A (Homo sapiens). Nature of the test: Inverse agonist activity at human recombinant 5-HT1A receptor expressed in HEK293 cells by [S35]GTPgammaS binding assay. The format is functional, cell-based. Put shortly: as §1
Test [10] has as its target D(3) dopamine receptor (Homo sapiens, UniProt P35462). Description: Binding affinity to human recombinant dopamine D3 receptor by radioligand displacement assay.
Test [11] has as its target D(2) dopamine receptor (Homo sapiens, UniProt P14416). Nature of the test: Binding affinity to human recombinant dopamine D2 receptor by radioligand displacement assay.
Test [12] has as its target T5, 5-hydroxytryptamine receptor 2C (Homo sapiens, UniProt P28335).
T5 sequence (P28335 whole entry): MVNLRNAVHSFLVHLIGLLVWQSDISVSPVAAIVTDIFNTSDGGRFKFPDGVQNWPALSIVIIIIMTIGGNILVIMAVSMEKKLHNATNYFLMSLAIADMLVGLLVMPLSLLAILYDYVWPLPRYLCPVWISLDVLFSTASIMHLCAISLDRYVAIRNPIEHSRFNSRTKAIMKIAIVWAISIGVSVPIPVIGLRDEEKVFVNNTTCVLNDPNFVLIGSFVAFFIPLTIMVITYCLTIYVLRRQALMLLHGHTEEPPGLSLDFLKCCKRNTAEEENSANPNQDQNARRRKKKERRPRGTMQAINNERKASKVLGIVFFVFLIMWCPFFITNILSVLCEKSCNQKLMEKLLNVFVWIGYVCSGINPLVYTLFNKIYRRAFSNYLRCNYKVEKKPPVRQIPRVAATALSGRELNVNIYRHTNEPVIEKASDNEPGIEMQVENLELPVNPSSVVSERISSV
Description: Binding affinity to human recombinant 5-HT2C receptor by radioligand displacement assay.

Test [13] concerns the target 5-hydroxytryptamine receptor 6 (Homo sapiens, UniProt P50406). Description: Binding affinity to human recombinant 5-HT6 receptor by radioligand displacement assay.
For test [14], the target named is 5-hydroxytryptamine receptor 2A (Homo sapiens, UniProt P28223). Description: Binding affinity to human recombinant 5-HT2A receptor by radioligand displacement assay.
Chain of 5-hydroxytryptamine receptor 2A (P28223 whole entry): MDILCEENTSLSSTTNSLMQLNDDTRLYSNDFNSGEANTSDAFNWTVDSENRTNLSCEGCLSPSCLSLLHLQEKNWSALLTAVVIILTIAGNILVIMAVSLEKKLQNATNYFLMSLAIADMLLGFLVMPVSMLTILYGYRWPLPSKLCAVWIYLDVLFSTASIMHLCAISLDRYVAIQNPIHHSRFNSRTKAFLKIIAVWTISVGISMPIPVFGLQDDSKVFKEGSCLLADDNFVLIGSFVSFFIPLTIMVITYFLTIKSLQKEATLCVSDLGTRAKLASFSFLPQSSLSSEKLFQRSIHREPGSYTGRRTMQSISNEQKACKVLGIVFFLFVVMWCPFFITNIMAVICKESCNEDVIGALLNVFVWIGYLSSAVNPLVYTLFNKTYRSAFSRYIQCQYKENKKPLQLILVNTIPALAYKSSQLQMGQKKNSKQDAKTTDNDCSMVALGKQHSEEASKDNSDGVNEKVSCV
The target of test [15] is 5-hydroxytryptamine receptor 7 (Homo sapiens, UniProt P34969). Description: Binding affinity to human recombinant 5-HT7 receptor by radioligand displacement assay.
Chain of 5-hydroxytryptamine receptor 7 (P34969 whole entry): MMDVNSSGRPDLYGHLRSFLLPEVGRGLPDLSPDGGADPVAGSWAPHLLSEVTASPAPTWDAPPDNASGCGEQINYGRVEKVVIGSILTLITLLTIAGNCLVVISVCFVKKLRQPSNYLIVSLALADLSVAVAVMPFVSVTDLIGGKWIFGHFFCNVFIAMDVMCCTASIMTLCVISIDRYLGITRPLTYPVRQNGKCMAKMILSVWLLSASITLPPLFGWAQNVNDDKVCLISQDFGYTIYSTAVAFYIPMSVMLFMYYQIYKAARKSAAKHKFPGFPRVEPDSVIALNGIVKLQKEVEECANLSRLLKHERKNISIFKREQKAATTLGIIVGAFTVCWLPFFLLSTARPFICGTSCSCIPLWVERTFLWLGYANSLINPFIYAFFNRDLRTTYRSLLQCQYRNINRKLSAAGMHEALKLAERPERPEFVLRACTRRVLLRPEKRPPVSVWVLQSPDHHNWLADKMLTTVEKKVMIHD
Test [16] concerns the target 5-hydroxytryptamine receptor 2B (Homo sapiens, UniProt P41595). Description: Binding affinity to human recombinant 5-HT2B receptor by radioligand displacement assay.
Test [17] concerns the target T3, 5-hydroxytryptamine receptor 1D. Description: Intrinsic activity at human recombinant 5-HT1D receptor expressed in CHO cells by [S35]GTPgammaS binding assay relative to 5-HT. The format is functional, cell-based. The gist of the method: as §1

Chain of 5-hydroxytryptamine receptor 2B (P41595 whole entry): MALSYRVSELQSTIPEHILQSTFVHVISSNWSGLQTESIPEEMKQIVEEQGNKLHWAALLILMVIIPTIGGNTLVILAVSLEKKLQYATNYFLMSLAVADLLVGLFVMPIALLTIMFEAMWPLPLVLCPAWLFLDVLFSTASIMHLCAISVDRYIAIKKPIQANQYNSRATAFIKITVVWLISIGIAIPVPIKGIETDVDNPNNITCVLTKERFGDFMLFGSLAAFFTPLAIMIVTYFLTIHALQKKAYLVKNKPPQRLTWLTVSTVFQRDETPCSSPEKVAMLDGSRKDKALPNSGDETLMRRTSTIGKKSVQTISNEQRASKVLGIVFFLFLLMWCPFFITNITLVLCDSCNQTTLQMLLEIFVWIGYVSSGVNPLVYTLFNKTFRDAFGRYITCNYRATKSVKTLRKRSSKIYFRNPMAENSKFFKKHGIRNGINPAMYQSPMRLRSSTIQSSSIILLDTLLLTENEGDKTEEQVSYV
Chain of 5-hydroxytryptamine receptor 6 (P50406 whole entry): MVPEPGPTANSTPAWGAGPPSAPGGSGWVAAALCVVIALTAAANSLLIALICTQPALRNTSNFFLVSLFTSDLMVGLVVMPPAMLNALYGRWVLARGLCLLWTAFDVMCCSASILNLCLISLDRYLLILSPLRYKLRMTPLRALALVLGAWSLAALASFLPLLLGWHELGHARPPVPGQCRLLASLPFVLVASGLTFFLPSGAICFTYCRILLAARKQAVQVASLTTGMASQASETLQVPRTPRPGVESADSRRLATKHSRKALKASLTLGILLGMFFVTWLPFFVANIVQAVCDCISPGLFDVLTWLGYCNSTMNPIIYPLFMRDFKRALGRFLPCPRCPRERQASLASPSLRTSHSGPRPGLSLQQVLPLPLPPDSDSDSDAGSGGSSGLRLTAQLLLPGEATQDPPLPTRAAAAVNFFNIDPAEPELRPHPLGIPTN
T1 sequence (P28222 whole entry): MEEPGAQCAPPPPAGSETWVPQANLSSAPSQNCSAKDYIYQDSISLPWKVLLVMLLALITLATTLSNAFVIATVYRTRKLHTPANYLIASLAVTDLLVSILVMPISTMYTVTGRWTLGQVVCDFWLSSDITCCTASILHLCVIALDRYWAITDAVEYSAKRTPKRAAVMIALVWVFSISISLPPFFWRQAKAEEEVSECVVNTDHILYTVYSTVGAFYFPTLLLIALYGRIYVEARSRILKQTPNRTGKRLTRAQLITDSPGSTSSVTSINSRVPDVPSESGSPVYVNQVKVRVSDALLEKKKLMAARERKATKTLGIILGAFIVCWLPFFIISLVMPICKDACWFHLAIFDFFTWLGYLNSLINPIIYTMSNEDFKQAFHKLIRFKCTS
Chain of D(3) dopamine receptor (P35462 whole entry): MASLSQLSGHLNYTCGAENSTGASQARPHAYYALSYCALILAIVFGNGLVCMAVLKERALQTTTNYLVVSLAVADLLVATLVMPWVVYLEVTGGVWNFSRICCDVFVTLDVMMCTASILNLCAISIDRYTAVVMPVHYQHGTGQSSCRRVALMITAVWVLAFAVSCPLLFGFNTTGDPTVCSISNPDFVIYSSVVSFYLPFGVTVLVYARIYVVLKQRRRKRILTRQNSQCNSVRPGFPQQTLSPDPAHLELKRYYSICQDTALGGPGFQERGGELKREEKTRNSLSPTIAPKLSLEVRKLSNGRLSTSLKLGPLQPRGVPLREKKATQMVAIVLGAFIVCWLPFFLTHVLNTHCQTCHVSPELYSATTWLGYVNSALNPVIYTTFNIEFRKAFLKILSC
T3 sequence (P28221 whole entry): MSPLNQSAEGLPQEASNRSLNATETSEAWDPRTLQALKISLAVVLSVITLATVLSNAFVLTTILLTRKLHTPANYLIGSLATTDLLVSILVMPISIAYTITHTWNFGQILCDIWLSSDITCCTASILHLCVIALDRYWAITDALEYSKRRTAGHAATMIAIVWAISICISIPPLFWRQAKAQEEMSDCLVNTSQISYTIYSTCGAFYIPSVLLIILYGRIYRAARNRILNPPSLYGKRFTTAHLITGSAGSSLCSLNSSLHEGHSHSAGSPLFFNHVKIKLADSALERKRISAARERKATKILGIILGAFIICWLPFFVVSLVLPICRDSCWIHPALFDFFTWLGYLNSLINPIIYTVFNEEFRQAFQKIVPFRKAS
Chain of D(2) dopamine receptor (P14416 whole entry): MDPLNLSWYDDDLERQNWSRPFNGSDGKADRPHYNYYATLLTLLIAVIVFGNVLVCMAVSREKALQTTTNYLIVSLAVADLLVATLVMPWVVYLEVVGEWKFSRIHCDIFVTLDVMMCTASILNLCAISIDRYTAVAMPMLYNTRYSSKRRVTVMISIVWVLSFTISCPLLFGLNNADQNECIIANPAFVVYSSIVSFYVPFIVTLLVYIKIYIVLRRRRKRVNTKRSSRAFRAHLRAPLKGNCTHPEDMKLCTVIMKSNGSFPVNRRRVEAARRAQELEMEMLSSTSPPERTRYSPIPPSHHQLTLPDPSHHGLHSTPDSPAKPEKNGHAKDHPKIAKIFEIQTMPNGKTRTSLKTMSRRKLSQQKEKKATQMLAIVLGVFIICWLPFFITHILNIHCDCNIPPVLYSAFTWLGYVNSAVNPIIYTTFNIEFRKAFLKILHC

`Cc1ccc2c(N3CCN(CCc4cccc(N5CCCOC5=O)c4)CC3)cccc2n1`: the Ki was 31.6 nM in [1], 2.51 nM in test [2] and 0.251 nM in test [3].

On to `Cc1ccc2c(N3CCN(CCc4ccc5c(c4)NC(=O)CO5)CC3)cccc2n1`, for which the Intrinsic activity in [4] was 0.2; in test [5], 0.1.

As to `CCCNC(=O)Nc1cccc(CCN2CCN(c3cccc4nc(C)ccc34)CC2)c1`, the Ki in [1] was 2 nM; in test [2] it was 5.01 nM; in test [6] it was 794 nM; in test [3] it was 0.158 nM.

Consider `CCOC(=O)Nc1cccc(CCN2CCN(c3cccc4nc(C)ccc34)CC2)c1`, for which the inhibition constant (Ki) in [1] was 1.26 nM; in test [2] it was 1.26 nM; in test [6], 794 nM; in test [3], 0.126 nM.

Regarding `Cc1ccc2c(N3CCN(CCc4cccc(N5C(=O)CCC5=O)c4)CC3)cccc2n1`, the Ki is 39.8 nM in test [1], 3.16 nM in test [2], 20000 nM in test [6] and 1.58 nM in test [3].

In the case of `Cc1ccc2c(N3CCN(CCc4cccc(NC(=O)C(C)(C)C)c4)CC3)cccc2n1`, the Ki was 2 nM in test [1], 6.31 nM in [2], 1580 nM in test [6] and 0.316 nM in test [3]. Also, the outcome in test [7], in [8] and in [9] was Active.

As to `CCC(=O)Nc1cccc(CCN2CCN(c3cccc4nc(C)ccc34)CC2)c1`, the Intrinsic activity in [4] worked out at 0. For the same compound, the Ki in test [1] was 1.26 nM; in [2], 2 nM; in [6], 1260 nM; in [3], 0.2 nM. Also, the result in test [7] and in test [8] was Active.

With `Cc1ccc2c(N3CCN(CCc4cccc(NC(=O)NC(C)(C)C)c4)CC3)cccc2n1`, the Ki in test [1] is 3.98 nM; in test [2] it was 7.94 nM; in test [6] it was 794 nM; in test [3], 0.251 nM.

Consider `Cc1ccc2c(N3CCN(CCc4cccc(NC(=O)Nc5ccccc5F)c4)CC3)cccc2n1`, for which the Ki is 1 nM in test [1], 3.16 nM in test [2], 2000 nM in test [6] and 0.2 nM in test [3].

Take `CC(=O)Nc1cccc(CCN2CCN(c3cccc4nc(C)ccc34)CC2)c1`: the Ki is 158 nM in test [10]; 0.501 nM in test [1]; 398 nM in test [11]; 1 nM in [2]; 1260 nM in [6]; 1000 nM in test [12]. The Ki in test [13] is above 3980 nM; in test [3], 0.251 nM; in test [14] it was 251 nM; in test [15], 63.1 nM; in [16] it was 158 nM.

Regarding `Cc1ccc2c(N3CCN(CCc4cccc(N5CCCNC5=O)c4)CC3)cccc2n1`, the Ki in test [1] was 39.8 nM; in test [2] it was 3.16 nM; in test [3], 0.316 nM.

Take `Cc1ccc2c(N3CCN(CCc4cccc(N)c4)CC3)cccc2n1`: the figures for the Ki in test [1], in test [2] and in [3] were 7.94 nM, 15.8 nM and 0.501 nM, respectively.

Turning to `Cc1ccc2c(N3CCN(CCc4cccc(NC(=O)Nc5cccc(F)c5)c4)CC3)cccc2n1`, the Intrinsic activity in test [4] and in [17] was 0 each time. Also, the inhibitory constant (Ki) in test [1] is 3.98 nM; in [2], 3.98 nM; in [6] it was 2510 nM; in test [3], 0.631 nM. Further, the outcome in test [7] was Active.

Take `Cc1ccc2c(N3CCN(CCc4cccc(-n5cccn5)c4)CC3)cccc2n1`: the Ki in test [10] is 50.1 nM; in test [1], 1.58 nM; in test [11], 398 nM; in test [2], 0.501 nM; in test [6] it was 316 nM; in [12], 2000 nM. In addition, the Ki in [13] is above 10000 nM; in [3], 0.158 nM; in [14], 398 nM; in [15], 126 nM; in test [16], 79.4 nM.

For `Cc1ccc2c(N3CCN(CCc4cccc(NC(=O)c5cnccn5)c4)CC3)cccc2n1`, the Ki is 79.4 nM in test [10]; 1.26 nM in [1]; 200 nM in [11]; 0.501 nM in test [2]; 398 nM in test [6]; above 1580 nM in test [12]. In addition, the Ki in test [13] was 794 nM; in test [3] it was 0.2 nM; in test [14], 158 nM; in test [15], 200 nM; in test [16], 794 nM.

For `Cc1ccc2c(N3CCN(CCc4cccc(NC(=O)c5cccc(F)c5)c4)CC3)cccc2n1`, the Ki in test [1] is 3.16 nM; in test [2] it was 0.631 nM; in test [6], 631 nM; in test [3], 0.316 nM. Further, the outcome in test [7], in [8] and in test [9] was Active.

For the compound `Cc1ccc2c(N3CCN(CCc4cccc(NC(=O)c5scnc5C)c4)CC3)cccc2n1`, the Ki in test [1] was 2 nM; in test [2], 0.398 nM; in test [6], 501 nM; in test [3], 0.251 nM. Moreover, the result in test [8] and in test [9] was Active. Also, the Intrinsic activity in test [5] is 0.

For `CCCS(=O)(=O)Nc1cccc(CCN2CCN(c3cccc4nc(C)ccc34)CC2)c1`, the Ki in test [1] is 2 nM; in test [2] it was 1.58 nM; in [3] it was 0.631 nM.

Take `Cc1ccc2c(N3CCN(CCc4cccc(NC(=O)Nc5ccc(F)cc5)c4)CC3)cccc2n1`: the Ki in test [1] was 3.16 nM; in [2], 2.51 nM; in test [6], 1260 nM; in [3], 0.501 nM.

Turning to `Cc1ccc2c(N3CCN(CCc4cccc(NC(=O)c5ccccc5F)c4)CC3)cccc2n1`, the Ki in test [1] is 3.16 nM; in test [2] it was 1 nM; in test [6], 631 nM; in [3] it was 0.251 nM. In addition, the result in test [8] and in [9] was Active. Further, the Intrinsic activity in test [5] was found to be 0.

As to `Cc1ccc2c(N3CCN(CCc4cccc(NC(=O)C(C)C)c4)CC3)cccc2n1`, the Ki in test [1] was 1.58 nM; in [2], 2 nM; in test [6], 1260 nM; in test [3], 0.158 nM. Further, the result in [7], in test [8] and in test [9] was Active.

`COc1ccc(C(=O)Nc2cccc(CCN3CCN(c4cccc5nc(C)ccc45)CC3)c2)cc1`: the Ki is 3.98 nM in [1], 3.16 nM in test [2], 1260 nM in test [6] and 0.501 nM in test [3]. In addition, the outcome in test [7], in test [8] and in test [9] was Active.

In the case of `COc1ccccc1C(=O)Nc1cccc(CCN2CCN(c3cccc4nc(C)ccc34)CC2)c1`, the Ki is 3.98 nM in test [1], 2.51 nM in [2], 794 nM in test [6] and 0.631 nM in test [3].

For the compound `COc1cccc(C(=O)Nc2cccc(CCN3CCN(c4cccc5nc(C)ccc45)CC3)c2)c1`, the Ki in test [1] was 1.58 nM; in [2], 2 nM; in [6], 1260 nM; in test [3] it was 0.158 nM.
